Assay [1] can be described thus: RPL19A-GFP modulators, yeast TOR pathway, confirmation, cell-based, S. cerevisiae, flow cytometry, cherry picks, mother/daughter gates (AID 2270;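 active means GFP response below 50% of the DMSO control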). Particulars: S. cerevisiae RPL19A-GFP strain, 3 h, at 10 µM, stronger effect = lower value, 100 = same GFP as DMSO wells. (Flow cytometry measures light scatter and fluorescence of single cells or particles in a stream.)
The nature of assay [2]: LAP4-GFP expression modulators in yeast, confirmation, cell-based, cherry picks, flow cytometry, mother/daughter gates (AID 2271;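 active means GFP response above 150% of the DMSO control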;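 further: ratio of sample to DMSO plate mean so 100% equals DMSO level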). Particulars: S. cerevisiae LAP4-GFP strain, 3 h, at 10 µM, stronger effect = higher value, 100 means same as DMSO control. Put shortly: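 System: Alexa 633-stained baker's yeast GFP-fusion strain / Medium: synthetic complete (SC) yeast growth medium / Doses: compound at 10 µM, single point / Times: 3 h treatment at 30 °C with rotation / Detection: HT flow cytometry, GFP fluorescence channel / Benchmarks: DMSO-only negative wells, rapamycin 400 ng/mL positive wells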

A short description of assay [3]: modulators of MEP2-GFP levels in yeast, confirmation, S. cerevisiae, flow cytometry GFP, cherry picks (AID 2272;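 active means GFP response above 150% of the DMSO control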;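 further: ratio of well signal to plate DMSO mean so 100% equals DMSO level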). Particulars: S. cerevisiae MEP2-GFP strain, 3 h, at 10 µM, stronger effect = higher value.
A short description of assay [4]: AGP1-GFP expression modulators, hit retest, confirmation, cell-based, flow cytometry, S. cerevisiae, cherry picks (AID 2273).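 Further: median GFP channel fluorescence over the whole cell population gate.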 Particulars: S. cerevisiae AGP1-GFP strain, 3 h, at 10 µM.
Assay [5] in a line: modulators of CIT2-GFP expression in yeast, confirmation, S. cerevisiae, GFP fusion, cherry picks, mother/daughter gates (AID 2274). Particulars: S. cerevisiae CIT2-GFP strain, flow cytometry, 3 h, at 10 µM, stronger effect = higher value.
[6] abbreviates: measured here: daughter cell gate.
Setting [7] is: measured here: mother cell gate.
The mark [8] stands for this setting: measured here: daughter cell gate response.
Setting [9] is: measured here: mother cell gate response.

Molecules are shown by their SMILES. Active and inactive are the calls of the source.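 How the source made its calls, unless noted: active means GFP response above 150% of the DMSO level; inconclusive means fewer than 70 events counted for a yeast strain; inactive means the rest.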

For `COc1ccc(/C=N/c2c(-c3ccco3)nc3ccccn23)cc1OC`, the GFP response vs DMSO is 97.8% (inactive) in assay [1], 98.5% in assay [1] (setting [6]), 98.6% in assay [1] (setting [7]) and 102% (inactive) in assay [3]. The figures for the GFP response relative to DMSO in assay [2], in assay [2] (setting [8]) and in assay [2] (setting [9]) were 95.3% (inactive), 96.5% and 93.6%, respectively. Besides, the GFP response, % of DMSO is 98.9% (inactive) in assay [4], 101% (inactive) in assay [5], 100% in assay [5] (setting [6]) and 100% in assay [5] (setting [7]).

With `C#CCSc1nncn1C(=O)/C=C/c1ccccc1`, the GFP response vs DMSO in assay [1] is 99.4% (inactive); in assay [1] (setting [6]) it was 98.6%; in assay [1] (setting [7]) it was 95%; in assay [3], 103% (inactive). The GFP response relative to DMSO in assay [2] is 145% (inactive); in assay [2] (setting [8]), 142%; in assay [2] (setting [9]), 153%. The GFP response, % of DMSO in assay [4] was 101% (inactive); in assay [5], 103% (inactive); in assay [5] (setting [6]) it was 111%; in assay [5] (setting [7]), 93.7%.

In the case of `O=C1CC(Sc2nnc(-c3ccccc3O)o2)C(=O)N1c1ccccc1` (stereo not drawn), the GFP response vs DMSO in assay [1] was 95.1% (inactive); in assay [1] (setting [6]) it was 98.3%; in assay [1] (setting [7]) it was 93.1%; in assay [3], 101% (inactive). For the same molecule, the GFP response relative to DMSO was 104% (inactive) in assay [2], 101% in assay [2] (setting [8]) and 105% in assay [2] (setting [9]). Further, the GFP response, % of DMSO in assay [4] is 104% (inactive); in assay [5], 106% (inactive); in assay [5] (setting [6]), 103%; in assay [5] (setting [7]), 106%.

`c1ccc(CSc2ccc(-c3ccccn3)nn2)cc1`: the GFP response vs DMSO is 101% (inactive) in assay [1], 97.1% in assay [1] (setting [6]), 91.9% in assay [1] (setting [7]) and 114% (inactive) in assay [3]. In addition, the GFP response relative to DMSO in assay [2] is 108% (inactive); in assay [2] (setting [8]), 104%; in assay [2] (setting [9]) it was 106%. In addition, the GFP response, % of DMSO in assay [4] was 96.7% (inactive); in assay [5], 97.3% (inactive); in assay [5] (setting [6]), 97.4%; in assay [5] (setting [7]), 93.2%.

`Cc1ccc(-c2csc(NC(=O)c3cccc([N+](=O)[O-])c3)n2)cc1`: the GFP response vs DMSO was 101% (inactive) in assay [1], 98.1% in assay [1] (setting [6]), 97.5% in assay [1] (setting [7]) and 107% (inactive) in assay [3]. Moreover, the GFP response relative to DMSO is 97% (inactive) in assay [2], 95.9% in assay [2] (setting [8]) and 97.3% in assay [2] (setting [9]). In addition, the GFP response, % of DMSO in assay [4] was 99.6% (inactive); in assay [5], 98.8% (inactive); in assay [5] (setting [6]), 97.4%; in assay [5] (setting [7]), 93.2%.

For `Cc1ccc(S(=O)(=O)NCC23C=CC(O2)C2C(=O)N(c4ccccc4)C(=O)C23)cc1` (stereo not drawn), the GFP response vs DMSO in assay [1] is 98.4% (inactive); in assay [1] (setting [6]), 98.9%; in assay [1] (setting [7]) it was 98.7%; in assay [3], 102% (inactive). Further, the GFP response relative to DMSO in assay [2] is 96.7% (inactive); in assay [2] (setting [8]), 97.6%; in assay [2] (setting [9]), 97.2%. In addition, the GFP response, % of DMSO in assay [4] is 99.9% (inactive); in assay [5] it was 105% (inactive); in assay [5] (setting [6]), 105%; in assay [5] (setting [7]) it was 104%.

For the molecule `Cc1[nH]n(-c2ncc(-c3ccccc3)s2)c(=O)c1C(c1ccc(Cl)cc1)C(C#N)C#N` (stereo not drawn), the GFP response vs DMSO in assay [1] is 94.5% (inactive); in assay [1] (setting [6]) it was 98.1%; in assay [1] (setting [7]), 91.6%; in assay [3], 106% (inactive). The GFP response relative to DMSO in assay [2] is 156% (active); in assay [2] (setting [8]), 136%; in assay [2] (setting [9]) it was 159%. In addition, the GFP response, % of DMSO was 100% (inactive) in assay [4], 95.8% (inactive) in assay [5], 101% in assay [5] (setting [6]) and 89.3% in assay [5] (setting [7]).

Regarding `O=C(OCn1ncc(Br)c(Br)c1=O)c1c(F)cccc1F`, the GFP response vs DMSO was 93.3% (inactive) in assay [1], 94% in assay [1] (setting [6]), 90.6% in assay [1] (setting [7]) and 98.8% (inactive) in assay [3]. The GFP response relative to DMSO in assay [2] was 168% (active); in assay [2] (setting [8]), 153%; in assay [2] (setting [9]) it was 175%. The GFP response, % of DMSO in assay [4] is 116% (inactive); in assay [5], 97.2% (inactive); in assay [5] (setting [6]), 105%; in assay [5] (setting [7]) it was 88.8%.

Take `COc1ccc(N=Cc2cc(Cc3ccccc3Cl)cc([N+](=O)[O-])c2O)cc1OC`: the GFP response vs DMSO is 93.4% (inactive) in assay [1], 93% in assay [1] (setting [6]), 86.5% in assay [1] (setting [7]) and 120% (inactive) in assay [3]. In addition, the GFP response relative to DMSO was 142% (inactive) in assay [2], 114% in assay [2] (setting [8]) and 147% in assay [2] (setting [9]). The GFP response, % of DMSO was 96.7% (inactive) in assay [4], 96.5% (inactive) in assay [5], 86.7% in assay [5] (setting [6]) and 96.6% in assay [5] (setting [7]).

On to `Brc1ccc2c(c1)OCCOCCOc1cc(Br)ccc1OCCOCCOCCO2`, for which the GFP response vs DMSO was 99% (inactive) in assay [1], 98.4% in assay [1] (setting [6]), 96.9% in assay [1] (setting [7]) and 111% (inactive) in assay [3]. Moreover, the values for the GFP response relative to DMSO in assay [2], in assay [2] (setting [8]) and in assay [2] (setting [9]) were 126% (inactive), 123% and 126%, respectively. Further, the GFP response, % of DMSO was 92.7% (inactive) in assay [4], 96.9% (inactive) in assay [5], 97.2% in assay [5] (setting [6]) and 93.8% in assay [5] (setting [7]).

As to `CCC(=O)Nc1cccc(C(=O)/C=C/c2cc(Br)ccc2OC)c1`, the GFP response vs DMSO in assay [1] was 98.8% (inactive); in assay [1] (setting [6]) it was 99.2%; in assay [1] (setting [7]) it was 97.7%; in assay [3] it was 104% (inactive). Also, the GFP response relative to DMSO is 103% (inactive) in assay [2], 98.7% in assay [2] (setting [8]) and 110% in assay [2] (setting [9]). The GFP response, % of DMSO in assay [4] was 97.2% (inactive); in assay [5], 93.9% (inactive); in assay [5] (setting [6]), 94.8%; in assay [5] (setting [7]), 91.2%.

`COc1ccc([N+](=O)[O-])c(S(=O)(=O)c2ccc(Cl)cc2)n1`: the GFP response vs DMSO in assay [1] was 84.5% (inactive); in assay [1] (setting [6]) it was 54.7%; in assay [1] (setting [7]), 74.7%; in assay [3], 136% (inactive). Besides, the GFP response relative to DMSO was 333% (active) in assay [2], 173% in assay [2] (setting [8]) and 309% in assay [2] (setting [9]). Also, the GFP response, % of DMSO is 131% (inactive) in assay [4], 93.4% (inactive) in assay [5], 100% in assay [5] (setting [6]) and 78.8% in assay [5] (setting [7]).

`O=C1/C(=C/c2ccccn2)COc2ccccc21`: the GFP response vs DMSO in assay [1] is 94.2% (inactive); in assay [1] (setting [6]), 96.4%; in assay [1] (setting [7]) it was 91.2%; in assay [3], 110% (inactive). The values for the GFP response relative to DMSO in assay [2], in assay [2] (setting [8]) and in assay [2] (setting [9]) were 135% (inactive), 130% and 134%, respectively. For the same molecule, the GFP response, % of DMSO was 95.5% (inactive) in assay [4], 94.4% (inactive) in assay [5], 99.3% in assay [5] (setting [6]) and 88.2% in assay [5] (setting [7]).

The record behind these values is PubChem BioAssay.
